Results taken from ChEMBL document CHEMBL4350998, “Design, synthesis, and structure-activity relationship studies of l-amino alcohol derivatives as broad-spectrum antifungal agents” (Eur J Med Chem, 2019).

What was measured:
Cryptococcus neoformans = test: Antifungal activity against Cryptococcus neoformans CGMCC 2.3161 assessed as inhibition of visible microbial growth by NCCLS protocol based method; type: functional
Method in brief: (§1)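 Compounds dissolved in DMSO and serially diluted into growth medium. MIC was read as the lowest concentration that inhibited visible fungal growth.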

Aspergillus fumigatus = test: Antifungal activity against Aspergillus fumigatus CGMCC 3.7795 assessed as inhibition of visible microbial growth by NCCLS protocol based method; type: functional; method in brief: as §1
Candida albicans [1] = test: Antifungal activity against Candida albicans CPCC 400523 assessed as inhibition of visible microbial growth by NCCLS protocol based method; type: functional
Candida tropicalis = test: Antifungal activity against Candida tropicalis CGMCC 2.3739 assessed as inhibition of visible microbial growth by NCCLS protocol based method; type: functional; method in brief: as §1
Candida albicans [2] = test: Antifungal activity against Candida albicans ATCC SC5314 assessed as inhibition of visible microbial growth by NCCLS protocol based method; type: functional; method in brief: as §1
Candida albicans [3] = test: Antifungal activity against fluconazole-resistant Candida albicans Strain 17# assessed as inhibition of visible microbial growth by NCCLS protocol based method; type: functional
Method in brief: (§2)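 Broth dilution MIC against clinical fluconazole-resistant C. albicans isolates from AIDS patients. Compounds dissolved in DMSO and serially diluted into growth medium. MIC was taken as the lowest concentration that inhibits visible fungal growth. Fluconazole and itraconazole served as positive controls.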

Candida albicans [4] = test: Antifungal activity against fluconazole-resistant Candida albicans Strain CaR assessed as inhibition of visible microbial growth by NCCLS protocol based method; type: functional; method in brief: as §2
[5] = Cytotoxicity in human A549 cells assessed as reduction in cell viability at 50 uM/L incubated for 24 hrs by MTT assay relative to control; type: cell-based; conditions: read-out: INH
Method in brief: (§3)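 A549 cells were seeded at 3000 cells/well and preincubated for 16 h at 37 °C, 5% CO2. Medium was then replaced with fresh medium holding compound (DMSO stock diluted to final 0.08, 0.4, 2.0, 10 or 50 μM/L). Exposure lasted 24 h at 37 °C, 5% CO2, followed by MTT for 4 h and absorbance at 490 nm. Results are given as % inhibition.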

[6] = Cytotoxicity in human A549 cells assessed as reduction in cell viability at 0.08 uM/L incubated for 24 hrs by MTT assay relative to control; type: cell-based; conditions: read-out: INH; method in brief: as §3
[7] = Cytotoxicity in human A549 cells assessed as reduction in cell viability at 2 uM/L incubated for 24 hrs by MTT assay relative to control; type: cell-based; conditions: read-out: INH; method in brief: as §3
[8] = Cytotoxicity in human A549 cells assessed as reduction in cell viability at 0.40 uM/L incubated for 24 hrs by MTT assay relative to control; type: cell-based; conditions: read-out: INH; method in brief: as §3
[9] = Cytotoxicity in human A549 cells assessed as reduction in cell viability at 10 uM/L incubated for 24 hrs by MTT assay relative to control; type: cell-based; conditions: read-out: INH; method in brief: as §3

SMILES	MIC (Cryptococcus neoformans) [µg/mL]	MIC (Aspergillus fumigatus) [µg/mL]	MIC (Candida albicans [1]) [µg/mL]	MIC (Candida tropicalis) [µg/mL]	MIC (Candida albicans [2]) [µg/mL]	MIC (Candida albicans [3]) [µg/mL]	MIC (Candida albicans [4]) [µg/mL]	cytotoxicity at 24 h, 50 µM [5] [%]	cytotoxicity at 24 h, 0.08 µM [6] [%]	cytotoxicity at 24 h, 2 µM [7] [%]	cytotoxicity at 24 h, 0.4 µM [8] [%]	cytotoxicity at 24 h, 10 µM [9] [%]
CC(C)C[C@@H](Cn1ccnc1)NC(=O)c1ccc(-c2ccccc2)cc1	1	> 64	< 0.03	< 0.03	< 0.03							
CC(C)[C@@H](Cn1ccnc1)NC(=O)c1ccc(-c2cccc(F)c2)cc1	2	> 64	0.06	0.06	< 0.03							
O=C(N[C@@H](Cc1ccccc1)Cn1ccnc1)c1ccc(-c2ccccc2)cc1	0.25	> 64	0.125	< 0.03	< 0.03							
CC(C)C[C@@H](Cn1ccnc1)NC(=O)c1ccc(-c2ccccc2)c(F)c1	4	> 64	0.06	< 0.03	< 0.03							
CC[C@H](C)[C@@H](Cn1ccnc1)NC(=O)c1ccc(-c2ccccc2F)cc1	1	> 64	0.06	0.06	< 0.03							
C[C@@H](Cn1ccnc1)NC(=O)c1ccc(-c2ccccc2)cc1	> 64	1	4	0.25	0.5							
CC[C@H](C)[C@@H](Cn1ccnc1)NC(=O)c1ccc(-c2ccccc2)c(C)c1	> 64	> 64	> 16	2	> 16							
CC[C@H](C)[C@@H](Cn1cncn1)NC(=O)c1ccc(-c2ccccc2)cc1F	> 64	2	0.25	0.25	0.125							
CC[C@H](C)[C@@H](Cn1ccnc1)NC(=O)c1ccc(-c2ccccc2)cc1OC	> 64	> 64	1	0.125	0.25							
CC[C@H](C)[C@@H](Cn1ccnc1)NC(=O)c1ccc(-c2ccccc2)cc1Cl	> 64	> 64	0.25	0.125	0.06							
O=C(N[C@@H](Cc1ccccc1)Cn1ccnc1)c1ccc(-c2ccccc2)c(F)c1	0.5	> 64	0.06	< 0.03	< 0.03							
CC[C@H](C)[C@@H](Cn1ccnc1)NC(=O)c1ccc(-c2ccccc2)c(F)c1	2	> 64	0.06	0.06	< 0.03							
CC[C@H](C)[C@@H](Cn1ccnc1)NC(=O)c1ccc(-c2ccc(F)cc2)cc1F	4	8	0.25	0.125	0.125							
CC[C@H](C)[C@@H](Cn1ccnc1)NC(=O)c1ccc(-c2cccc(F)c2)cc1F	4	4	0.06	< 0.03	< 0.03							
CC[C@H](C)[C@@H](Cn1ccnc1)NC(=O)c1ccc(-c2ccccc2)cc1	0.5	> 64	< 0.03	< 0.03	< 0.03							
CC[C@H](C)[C@@H](Cn1ccnc1)NC(=O)c1ccc(-c2ccccc2)c(Cl)c1	4	> 64	4	0.25	0.5							

SMILES	MIC (Cryptococcus neoformans) [µg/mL]	MIC (Aspergillus fumigatus) [µg/mL]	MIC (Candida albicans [1]) [µg/mL]	MIC (Candida tropicalis) [µg/mL]	MIC (Candida albicans [2]) [µg/mL]	MIC (Candida albicans [3]) [µg/mL]	MIC (Candida albicans [4]) [µg/mL]	cytotoxicity at 24 h, 50 µM [5] [%]	cytotoxicity at 24 h, 0.08 µM [6] [%]	cytotoxicity at 24 h, 2 µM [7] [%]	cytotoxicity at 24 h, 0.4 µM [8] [%]	cytotoxicity at 24 h, 10 µM [9] [%]
CC[C@H](C)[C@@H](Cn1ccnc1)NC(=O)c1ccc(-c2ccc(F)cc2)cc1	1	> 64	0.25	0.125	0.125							
CCC[C@@H](Cn1ccnc1)NC(=O)c1ccc(-c2ccccc2)cc1	2	4	0.06	< 0.03	< 0.03							
CC[C@H](C)[C@@H](Cn1ccnc1)NC(=O)c1ccc(-c2ccccc2)cc1C	> 64	> 64	1	0.5	0.25							
O=C(N[C@@H](Cc1ccccc1)Cn1ccnc1)c1ccc(-c2ccccc2)cc1F	> 64	> 64	0.06	< 0.03	< 0.03							
CC(C)[C@@H](Cn1ccnc1)NC(=O)c1ccc(-c2ccccc2F)cc1	1	> 64	0.06	0.06	< 0.03							
CC(C)[C@@H](Cn1ccnc1)NC(=O)c1ccc(-c2ccc(F)cc2)cc1	1	32	0.5	0.25	0.25							
CC(C)[C@@H](Cn1ccnc1)NC(=O)c1ccc(-c2ccccc2)cc1	1	8	0.06	< 0.03	< 0.03							
CC(C)[C@@H](Cn1ccnc1)NC(=O)c1ccc(-c2ccccc2)cc1F	2	1	0.06	< 0.03	< 0.03	4	32					
CC[C@@H](Cn1ccnc1)NC(=O)c1ccc(-c2ccccc2)cc1	16	4	0.25	0.125	< 0.06							
CC[C@H](C)[C@@H](Cn1ccnc1)NC(=O)c1ccc(-c2cccc(F)c2)cc1	2	> 64	0.125	0.06	< 0.03							
CC(C)C[C@@H](Cn1ccnc1)NC(=O)c1ccc(-c2ccccc2)cc1F	2	2	0.06	< 0.03	< 0.03	1	4					
CC(C)[C@H](Cn1ccnc1)NC(=O)c1ccc(-c2ccccc2)cc1	> 64	> 64	> 16	8	> 16							
CC(C)[C@@H](Cn1ccnc1)NC(=O)c1ccc(-c2ccccc2)c(F)c1	2	> 64	0.06	0.06	< 0.03							
CCC(C)n1ncn(-c2ccc(N3CCN(c4ccc(OCC5COC(Cn6cncn6)(c6ccc(Cl)cc6Cl)O5)cc4)CC3)cc2)c1=O (centres undefined) [ITRACONAZOLE]	< 0.125	< 0.125	< 0.03	< 0.03	< 0.03							
C[C@@H](c1ncncc1F)[C@](O)(Cn1cncn1)c1ccc(F)cc1F [VORICONAZOLE]								36.7	17.1	25.5	20.3	32
